High-throughput results as filed in PubChem.
APP 5'UTR act = APP 5'UTR luciferase reporter activation; SH-SY5Y APP 5'UTR luciferase reporter, luminescence; zero percent = DMSO vehicle wells; activation, % at 2 µM; 190,000 compounds, 1% hits; AID 1276;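 active = activation above a set limit, based on mean plus 3 SD of controls, cut at about 140% in these data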
STAT3 inh = STAT3 signaling inhibition. U3A cells, IL-6 STAT3-luciferase reporter, luminescence; host cell line lacks STAT1. inhibition, % at 5.5 µM. 190,000 compounds, 0.89% hits. AID 862;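 active = inhibition above the mean inhibition across all screened compounds plus 3 SD, cut at about 44% in these data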
STAT3 act-1 = STAT3 signaling activation; U3A cells, IL-6 STAT3-luciferase reporter, luminescence; 100% = signal with IL-6 EC80 alone; activation (% of control), % at 5.6 µM; 190,000 compounds, 0.91% hits; AID 871;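 active = activation above the screen-wide mean of compound activation plus 3 SD, cut at about 130% in these data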
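Material: human U3A cells carrying STAT3-luciferase construct. Measured by: reporter luminescence signal. Timing: compound 1 h, then IL-6 6 h at 37 °C.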
STAT1 act-1 = activators of IFN-gamma induced STAT1 signaling. NIH 3T3 STAT1-luciferase reporter, luminescence; 100% = IFN-gamma alone, no compound. activation (% of control), % at 5.5 µM. 200,000 compounds, 2.6% hits;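 active = activation above the screen-wide mean activation plus 3 SD, cut at about 130% in these data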
NF-kB expr up = NF-kB expression increase, human neuronal cells; NF-kB reporter expression; hits give high values; fold change at 12.5 µM; 190,000 compounds, 1.6% hits; AID 1239; in the data active = fold change above about 3.3
STAT1 blocker = STAT1 signaling inhibition; NIH 3T3 STAT1-luciferase reporter, IFN-gamma, luminescence; inhibition, % at 5.5 µM; 200,000 compounds, 0.35% hits;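 active = inhibition above a set limit, the mean inhibition across all tested compounds plus 3 SD, cut at about 34% in these data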
STAT3 act-2 = STAT3 activation, confirmation assay. shares compounds with STAT3 act-1. U3A STAT3-luciferase reporter, IL-6 potentiation, luminescence; U3A cells lack STAT1; 100 means same as IL-6 alone. potentiation (% of control), % at 5.7 µM. 1,200 compounds, 64% hits;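 active = percent activation of the STAT3 luciferase reporter above a set limit taken from the earlier primary screen, cut at about 130% in these data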
NFkB act STAT3ct = activates NF-kappaB, counter-screen to STAT3 activators; shares compounds with STAT3 act-1; human cells, NF-kappaB reporter activation; activation (% of control), % at 5.7 µM; 1,200 compounds, 11% hits; AID 1309; in the data active = activation above about 120%;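 note: reporter induced by TNF-alpha stimulation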
STAT1 act-2 = STAT1 activation in STAT3 activator counter-screen; shares compounds with STAT3 act-1; NIH 3T3 STAT1-luciferase reporter, IFN-gamma, luminescence; activation (% of control), % at 5.7 µM; 1,200 compounds, 13% hits; AID 1318;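 active = activation above the solvent-only control well mean plus 3 SD, set per screening run, cut at about 120% in these data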
Large screens that a line does not name were inactive (follow-up assays come after a bar, where shown). This is a sample that favours compounds with a hit; in the whole collection about 5.1% have one here.

CCOc1ccc(N2C(=O)C3Sc4[nH]c(=O)sc4C(/C=C/c4ccccc4)C3C2=O)cc1 (stereo not drawn)	STAT3 act-1 141 | STAT3 act-2 inactive | NFkB act STAT3ct inactive | STAT1 act-2 inactive
O=C(CCCCCN1C(=O)c2ccccc2C1=O)Oc1ccc2c3c(c(=O)oc2c1)CCC3	none
COc1ccc(N=C2C(=Nc3ccc(OC)cc3)N(c3ccc(OC)cc3)C(=S)N2C(=O)c2ccc(OC)cc2)cc1	none
NC(=O)CSc1nnc(SCc2ccc(F)cc2)s1	none
O=C1NC(c2cccs2)Nc2sc3c(c21)CCCC3 (stereo not drawn)	STAT3 act-1 143.4 | STAT3 act-2 139.4 | NFkB act STAT3ct 125.3 | STAT1 act-2 inactive
CCOC(=O)c1[nH]c2ccccc2c1NC(=S)Nc1cccc(C)c1C	STAT3 act-1 163.7 | STAT3 act-2 155.7 | NFkB act STAT3ct inactive | STAT1 act-2 inactive
Cn1ncc(Cl)c1C(=O)N1CCc2ccccc21	STAT3 act-1 154.9 | STAT3 act-2 140.1 | NFkB act STAT3ct inactive | STAT1 act-2 inactive
COc1ccc(N2CCN(C(=O)c3ccc4nc(N5CCCCC5)sc4c3)CC2)cc1	none
CNC(=S)Nc1cccc(Cl)c1C	none
CCOc1ccccc1NC(=S)NCc1cccn1C	none
Cc1cccc(-c2cc3nc4c(c(N5CCCC(O)C5)n3n2)CCC4)c1 (stereo not drawn)	none
CCOc1ccc(NC(=O)CN(C)CC(=O)Nc2cc(Cl)ccc2C#N)cc1OCC	STAT3 act-1 154 | STAT3 act-2 inactive | NFkB act STAT3ct inactive | STAT1 act-2 inactive
Cc1ccccc1-n1cnnc1SCC(=O)Nc1cccnc1Cl	none
O=C(N/N=C/c1cn(-c2ccccc2)nc1-c1cc2ccccc2o1)c1cccnc1	APP 5'UTR act 148, STAT3 act-1 159 | STAT3 act-2 179 | NFkB act STAT3ct 138 | STAT1 act-2 204
COc1ccccc1/C=C(/CC(=O)NCc1ccccc1)c1nc2ccccc2s1	none
Cc1cccc2c(=O)c(C(=O)NCCCN3CCOCC3)c[nH]c12	none
CCCC1=Nc2cc(C(=O)NCCCOCC)ccc2Sc2ccccc21	STAT3 act-1 136.6 | STAT3 act-2 inactive | NFkB act STAT3ct 156.3 | STAT1 act-2 inactive
c1ccc(CCc2nc3ccccc3[nH]2)cc1	none
NC(=O)c1cc2ccccc2o/c1=N\NC(=O)c1ccncc1	none
O=C(N/N=C/c1cccc(O)c1)c1csc2ccccc12	none
COc1ccc(CC(=O)Nc2cccc(-c3nnc(-c4ccc(C)cc4)o3)c2)cc1OC	none
c1ccc(-c2csc(NC3=NCCCCC3)n2)cc1	none
O=C(Cn1cnc([N+](=O)[O-])n1)NCc1ccccc1	none
COc1ccc(C(=O)n2nc(-c3ccccc3)nc2SC)cc1	none
CC(C)(C)NC(=O)c1cc([N+](=O)[O-])ccc1N1CCCCC1	none
C/C(O)=C(/N=O)C(=O)Nc1ccccc1	none
N/C(=N\OC(=O)c1cc(Br)ccc1Cl)c1cccnc1	STAT3 act-1 138 | STAT3 act-2 inactive | NFkB act STAT3ct inactive | STAT1 act-2 inactive
CC(C)c1ccc(C2C3=C(COC3=O)Nc3cc4c(cc32)OCO4)cc1 (stereo not drawn)	STAT3 act-1 151 | STAT3 act-2 inactive | NFkB act STAT3ct 138 | STAT1 act-2 inactive
CN1CCN(c2ccccc2NC(=O)c2cc3ccccc3o2)CC1	STAT3 act-1 143.7 | STAT3 act-2 inactive | NFkB act STAT3ct inactive | STAT1 act-2 inactive
